PolyA inh: polyadenylation inhibitors in yeast reporter cells, primary screen, luminescence, S. cerevisiae. S. cerevisiae SKY197-pL101 polyadenylation reporter, beta-gal luminescence; efflux-impaired pdr1/pdr3 knockout yeast; score 100 = 6 SD above DMSO. activity score, % at 12 µM. hit rate 0.02% among 300,000. AID 1875, 2009;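 active = lowest replicate activity score at least 50, where 100 means six control SD above control mean; inconclusive = lowest score under 50 but half or more replicates reach 50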;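 note: yeast exposed to compound for 9 h at 30 °C; higher score means more reporter readthrough which indicates perturbed polyadenylation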
NALP1 inh: NALP1 inflammasome inhibitors in reconstituted yeast, colorimetric, S. cerevisiae, triplicate retest; hit rate 0.61% among 280,000; S. cerevisiae NALP1/ASC/caspase-1 growth, X-gal OD620, 72 h; inhibition, % at 10 µM; in the data active = inhibition mostly above about 24%, no sharp cut-off; inactive = mostly below about 32%
L major viab: Leishmania major promastigote growth inhibition, primary screen. inhibition, % at 10 µM. Leishmania major promastigotes, resazurin fluorescence viability. AID 1063, 2008. hit rate 9% among 200,000; in the data active = inhibition above about 50%;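 note: promastigotes grown with compound for 44 hours at 28 °C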
NLRP3 yeast inh: NALP3 inflammasome inhibitors in reconstituted yeast, primary screen, luminescence, uHTS. Yeast reconstituted NLRP3/ASC/caspase-1, beta-gal luminescence, 24 h. hit rate 0.39% among 330,000. AID 2825, 2010. inhibition, % at 10 µM;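 active = inhibition of 50% or more; inactive = inhibition below 50%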
T cruzi inh: inhibitors of intracellular T. cruzi growth, primary screen, luminescence, NIH3T3 host cells; inhibition, % (concentration not given with the values); T. cruzi beta-gal in NIH3T3, 90 h; hit rate 1.4% among 300,000; AID 1885, 2009;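 active = mean inhibition across valid replicates above about 55%, limit read from the data; inconclusive = mean below that limit but half or more replicates reach it; inactive = mean below it, under half of replicates reach it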;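 note: signal also drops with host cell toxicity which is not excluded here; higher percent means less beta-gal luminescence so fewer parasites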
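System: mouse NIH/3T3 fibroblasts infected with β-gal-expressing T. cruzi Tulahuen C4 / Input: NIH/3T3 cells, 5,000 per well / Buffer or medium: Low-serum DMEM with 2% FBS / Probe or stimulus: 5000 reporter trypomastigotes per well / Schedule: ≥90 h infection period, 3 h prior cell attachment / Measured by: GalScreen luminescence, 60 min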
Calb FLC: C. albicans growth inhibition with fluconazole, primary screen, CaCi-2 strain, Alamar Blue fluorescence | AID 1979, 2009 | growth inhibition, % (no concentration beside the values) | hit rate 0.57% among 300,000 | C. albicans CaCi-2 (fluconazole-resistant clinical isolate) + fluconazole, 48 h;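 active = growth inhibition above about 58% in most replicates, limit read from the data, passing the limit was not always enough; inconclusive = exactly half the replicates above a set limit; inactive = most replicates below a set limit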;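 note: all wells also contain fluconazole at 8 µg/ml as a sub-toxic cotreatment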
Each line names hits and unclear results; the compound was inactive in the other large screens. The entries come from a sample that favours hits as a whole.

CC(=O)Nc1ccc(NC(=O)CN2CCN(c3cccc(C(F)(F)F)c3)CC2)cc1	none
Cc1noc(C)c1C(=O)OCC(=O)NC1CCCCC1C (configuration not stated)	none (no result: PolyA inh, NALP1 inh, L major viab, T cruzi inh, Calb FLC)
CCOC(=O)C1(CCc2ccccc2)CCN(C2Cc3ccccc3C2)CC1	L major viab 80.7
O=C(N[C@@H](Cc1ccccc1)C(=O)NC1CCCCCC1)c1ccco1	NALP1 inh 41
OC1CCCN(Cc2ccc3ccc4cccc5ccc2c3c45)C1 (configuration not stated)	L major viab 78
COc1cc2nc(SCc3ccc(C(F)(F)F)cc3)n(Cc3cccs3)c(=N)c2cc1OC	none
Cc1ccc(CN2CC(C(=O)Nc3ccc(F)c([N+](=O)[O-])c3)CC2=O)cc1 (configuration not stated)	none
C/C(=N\NC(=O)c1c[nH]c2ccccc12)c1ccco1	none
COc1ccc(NC(=O)C2CCCN2C(=O)Nc2ccc(OC)cc2)cc1 (configuration not stated)	none (no result: L major viab)
COCCNCc1ccc(Cl)cc1Cl	none
CC1=C(C(N)=O)C(c2cccnc2)n2nc(-c3cccc(Cl)c3)nc2N1 (configuration not stated)	L major viab 67
Clc1ccc(Cn2c(CN3CCCC3)nc3ccccc32)cc1	L major viab 99.6 (no result: Calb FLC)
Cc1ccc2[nH]c(=O)c3cc(C(=O)N(C)Cc4ccco4)sc3c2c1	L major viab 56
Cc1cccc(-c2nc3ccccc3c(=O)n2NC(=O)/C=C/c2ccc([N+](=O)[O-])cc2)c1	L major viab 52, Calb FLC 117
CC1(C)CC(=O)C2=C(C1)OC(N)=C(C#N)C2c1cn(-c2ccccc2)nc1-c1ccc(F)cc1 (configuration not stated)	L major viab 66.5, Calb FLC inconclusive
Clc1ccc(-c2c[n+](Cc3ccc(Cl)c(Cl)c3)c3n2CCC3)cc1	L major viab 99 (no result: PolyA inh, NLRP3 yeast inh, T cruzi inh, Calb FLC)
Cc1cccc(CSCCNC(=O)c2ccc(CN3CCOCC3)cc2)c1	L major viab 85.8
COC(=O)c1ccc(CNC(=O)CN(CCC(C)C)S(=O)(=O)c2ccc3c(c2)OCCO3)cc1	L major viab 55.8
CCC(C)Nc1nc(-c2ccccn2)nc2ccccc12 (configuration not stated)	T cruzi inh 64 (no result: L major viab)
COc1ccc(N2CC(C(=O)Nc3c(C(N)=O)oc4ccccc34)CC2=O)cc1 (configuration not stated)	none (no result: NALP1 inh, L major viab)
CCC(C)c1ccccc1NC(=S)NC(=O)c1ccco1 (configuration not stated)	none (no result: L major viab)
CC(=O)c1nn(-c2cccc(C)c2)cc1C(=O)c1cccc(Br)c1	none (no result: NALP1 inh, L major viab, T cruzi inh)
C/C(=N/NC(=O)CNC(=O)C1COc2ccccc2O1)c1cccc(O)c1 (configuration not stated)	none
CC(=C\C(=O)O)/C(=C\c1cccc2ccccc12)C(=O)O	none (no result: L major viab)
Cc1ccc(S(=O)(=O)N2CCN(C(=O)c3cc4c(s3)CCCC4)CC2)c(C)c1	none (no result: PolyA inh, NALP1 inh, L major viab, T cruzi inh, Calb FLC)
COc1cc(C)c(C)cc1S(=O)(=O)N1CCCCC1c1cccnc1 (configuration not stated)	L major viab 92
CCOP(=O)(OCC)C(Nc1cccc([N+](=O)[O-])c1)c1ccccc1 (configuration not stated)	none (no result: L major viab)
CCCN(CC1CC1)C(=O)COC(=O)c1[nH]c(C)c(C(=O)OCC)c1C	L major viab 80.2
CCOC(=O)N1CCN(C(=O)C(=O)c2cn(CC(=O)N3CCCCCC3)c3ccccc23)CC1	none (no result: L major viab)
CCOC(=O)c1ccccc1NC(=O)CSc1ccc(-c2ccccn2)nn1	none (no result: L major viab)
O=C(c1cc(COc2ccc3c(c2)CCCC3)on1)N1CCCC1	none (no result: L major viab)
Cc1ccc(Nc2nc(N/N=C\c3ccc4c(c3)OCO4)nc(N3CCOCC3)n2)cc1	L major viab 54, T cruzi inh 58
COc1ccc(N(S(=O)(=O)c2ccccc2)S(=O)(=O)c2ccccc2)c(N)c1	none (no result: NALP1 inh, L major viab)
CC(C)(C)NC(=O)C(c1ccc(F)cc1)N(Cc1ccccc1Cl)C(=O)c1ccn[nH]1 (configuration not stated)	none
Cc1cnc(NC(=O)c2cc3c(C)nn(Cc4ccccc4Cl)c3s2)s1	L major viab 60
O=C(COC(=O)Cn1cnc2ccccc2c1=O)Nc1ccccc1Sc1ccc(Cl)cc1	L major viab 69 (no result: NALP1 inh)
C/C(=N\NC(=O)c1cc2ccccc2cc1O)c1ccccn1	Calb FLC 100 (no result: L major viab)
Cc1ccc(C(=O)N/C(=C\c2ccc(-c3ccc(Cl)cc3)o2)C(=O)NCCCN(C)C)cc1	L major viab 101, T cruzi inh 56, Calb FLC inconclusive
CN(C)/N=C/C=C1\CCC/C(=C\c2ccc(F)c(F)c2)C1=O	L major viab 97
CCOCCCN(Cc1ccco1)C(=O)c1cc2c(=O)[nH]c3ccc(C)cc3c2s1	L major viab 73
CCOc1cc(/C=N/NC(=O)c2cccnc2)ccc1OCC(=O)N(C)C	none
Cn1c(NC(=O)c2ccccc2F)c(-c2cccs2)c(=O)c2ccccc21	none (no result: L major viab)
CCN(CC)S(=O)(=O)c1ccc(N2CCOCC2)c(NC(=O)C2CCCC2)c1	L major viab 53.2
COc1ccc(CNc2ccc3c(c2)CCC3)cc1Br	none (no result: NALP1 inh, L major viab)
Cc1cc(OCCCn2ccnc2)cc(C(C)C)c1	L major viab 78, Calb FLC inconclusive
Cc1nc2ccccc2nc1N/N=C/c1ccc(O)cc1	none (no result: L major viab)
CN1C(=O)NC(NC(=O)c2cccs2)(C(F)(F)F)C1=O (configuration not stated)	none
CN(CCn1ccnc1)Cc1cn(-c2ccccc2)nc1-c1ccc2c(c1)OCO2	L major viab 93.6
CCCc1nc2ccccc2c(C(=O)OCC(=O)N2CCc3ccccc32)c1CC	L major viab 99, T cruzi inh 58
Cc1ccc2nc(N(CCCN(C)C)C(=O)c3ccc4c(c3)CCCC4)sc2c1	NALP1 inh 51.6, L major viab 98.7
CCN1C(=O)/C(=C/c2ccc(C)s2)NC1=S	none
COc1ccc(/C=C/C(=O)NC(=S)NN2CCCCC2c2cccnc2)cc1OC (configuration not stated)	none
CC(=O)N1CCN(S(=O)(=O)c2cccc(C(=O)NC3CC3)c2)CC1	none (no result: PolyA inh, NALP1 inh, L major viab, T cruzi inh, Calb FLC)
C=CCNC(=S)NC(CC(=O)OC)c1ccc2c(c1)OCO2 (configuration not stated)	none
O=C(CC(SCCO)c1ccc(F)cc1)c1ccco1 (configuration not stated)	L major viab 84
CCc1ccc(S(=O)(=O)Nc2cc(SCC(=O)O)c(O)c3ccccc23)cc1	L major viab 99
COc1ccccc1CCc1nnc(CCC(=O)N(C)Cc2cccc3ncccc23)o1	none
